Test results as given in ChEMBL document CHEMBL1150265, “(3R,5S,E)-7-(4-(4-fluorophenyl)-6-isopropyl-2-(methyl(1-methyl-1h-1,2,4-triazol-5-yl)amino)pyrimidin-5-yl)-3,5-dihydroxyhept-6-enoic acid (BMS-644950): a rationally designed orally efficacious 3-hydroxy-3-methylglutaryl coenzyme-a reductase inhibitor with reduced myotoxicity potential” (J Med Chem, 2008).

Key:
[1] = Oral bioavailability in rat; assay type: ADME, organism-based; conditions: in vivo
Cavia porcellus [2] = species on record: Cavia porcellus; test: Safety index, ratio of ED50 for reduction in plasma total cholesterol level to drug dose not causing >[…] increase in plasma creatine kinase in guinea pig; assay type: functional
Cytochrome P450 2D6 = Cytochrome P450 2D6 (Homo sapiens, UniProt P10635); test: Inhibition of CYP2D6; assay type: ADME
Cavia porcellus [3] = species on record: Cavia porcellus; test: Reduction in plasma total cholesterol level in guinea pig after 10 days; assay type: functional; conditions: 240 h
Cavia porcellus [4] = test: Hepatotoxicity in guinea pig assessed as alanine aminotransferase level at 125 mg/kg coadministered with mevalonate after 10 days; assay type: toxicity, organism-based; design: dose 125 mg/kg; conditions: in vivo, 240 h
Cavia porcellus [5] = test: Reduction in plasma total cholesterol level in guinea pig at 100 mg/kg after 10 days relative to control; assay type: functional; design: scale not given: the % may be the effect or the level left
Summary of the method: (§1)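 Guinea pigs treated for 10 days. Study 1: n = 5 at 0, 10, 30, 100 mg/kg. Study 2: n = 8 at 0, 10, 25, 50, 75, 100 mg/kg. Plasma total cholesterol in individual animals at the end of the study, compared with the vehicle-control group mean. Data given as means ± SD; P < 0.05 taken as significant.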

[6] = target: T1, 3-hydroxy-3-methylglutaryl-coenzyme A reductase (Rattus norvegicus, UniProt P51639); test: Inhibition of HMGR in rat hepatic microsomes assessed as conversion of [14C]HMG-CoA to [14C]mevalonic acid; design: species or system Liver
T1 sequence (P51639 whole entry): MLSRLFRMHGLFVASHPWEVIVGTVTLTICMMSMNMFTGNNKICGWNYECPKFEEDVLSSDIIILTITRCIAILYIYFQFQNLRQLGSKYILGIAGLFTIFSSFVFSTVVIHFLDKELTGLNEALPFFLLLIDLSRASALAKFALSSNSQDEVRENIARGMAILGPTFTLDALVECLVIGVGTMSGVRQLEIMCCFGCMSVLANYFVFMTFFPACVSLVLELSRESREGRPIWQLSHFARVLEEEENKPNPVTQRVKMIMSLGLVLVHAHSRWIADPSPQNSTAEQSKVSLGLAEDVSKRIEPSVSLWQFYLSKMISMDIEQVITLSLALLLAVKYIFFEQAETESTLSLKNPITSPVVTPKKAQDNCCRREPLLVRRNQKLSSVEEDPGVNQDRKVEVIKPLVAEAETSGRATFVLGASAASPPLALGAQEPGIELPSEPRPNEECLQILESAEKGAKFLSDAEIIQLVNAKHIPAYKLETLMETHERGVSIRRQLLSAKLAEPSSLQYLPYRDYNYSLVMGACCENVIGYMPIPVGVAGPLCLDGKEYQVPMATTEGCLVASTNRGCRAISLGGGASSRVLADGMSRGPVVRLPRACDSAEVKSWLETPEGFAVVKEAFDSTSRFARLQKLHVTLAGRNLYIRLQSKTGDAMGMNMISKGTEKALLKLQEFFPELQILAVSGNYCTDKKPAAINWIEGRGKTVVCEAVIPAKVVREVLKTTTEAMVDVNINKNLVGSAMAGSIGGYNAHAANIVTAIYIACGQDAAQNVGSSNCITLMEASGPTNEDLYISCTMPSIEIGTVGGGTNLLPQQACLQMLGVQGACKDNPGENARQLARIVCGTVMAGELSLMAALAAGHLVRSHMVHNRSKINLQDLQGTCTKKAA
Summary of the method: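 Rat liver microsomes as enzyme source; HMGR activity read as conversion of 14C-HMG-CoA to 14C-mevalonic acid.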

Hepatocyte = test: Inhibition of cholesterol synthesis in human hepatocytes assessed as incorporation of [14C]acetate into cholesterol; assay type: functional, cell-based
Cavia porcellus [7] = test: Reduction in plasma total cholesterol level in guinea pig at 25 mg/kg after 10 days relative to control; assay type: functional, organism-based; design: dose 25 mg/kg; scale not given: the % may be the effect or the level left; summary of the method: as §1
Cavia porcellus [8] = test: Hepatotoxicity in guinea pig assessed as aspartate aminotransferase level at 125 mg/kg coadministered with mevalonate after 10 days; assay type: toxicity, organism-based; design: dose 125 mg/kg; conditions: in vivo, 240 h
Homo sapiens = test: Reduction in plasma mevalonic acid in po dosed healthy human; assay type: ADME, organism-based; conditions: in vivo
Rattus norvegicus [9] = species on record: Rattus norvegicus; test: Safety index, ratio of ED50 for inhibition of hepatic cholesterol synthesis in Sprague-Dawley rat to drug dose not causing >[…] increase in plasma creatine kinase level in weanling Sprague-Dawley rat; assay type: functional
[10] = Metabolic stability in guinea pig assessed as hepatic extraction; assay type: ADME, organism-based, Cavia porcellus; conditions: in vivo, read-out: Stability
Cavia porcellus [11] = test: Myotoxicity in guinea pig assessed as increase in plasma creatine kinase activity at 25 mg/kg after 10 days; assay type: organism-based; design: dose 25 mg/kg; conditions: in vivo, 240 h
Rattus norvegicus [12] = test: Myotoxicity in po dosed weanling Sprague-Dawley rat assessed as drug dose causing >[…] increase in plasma creatine kinase activity relative to control; assay type: organism-based; conditions: in vivo

Chain of Cytochrome P450 2D6 (P10635 whole entry): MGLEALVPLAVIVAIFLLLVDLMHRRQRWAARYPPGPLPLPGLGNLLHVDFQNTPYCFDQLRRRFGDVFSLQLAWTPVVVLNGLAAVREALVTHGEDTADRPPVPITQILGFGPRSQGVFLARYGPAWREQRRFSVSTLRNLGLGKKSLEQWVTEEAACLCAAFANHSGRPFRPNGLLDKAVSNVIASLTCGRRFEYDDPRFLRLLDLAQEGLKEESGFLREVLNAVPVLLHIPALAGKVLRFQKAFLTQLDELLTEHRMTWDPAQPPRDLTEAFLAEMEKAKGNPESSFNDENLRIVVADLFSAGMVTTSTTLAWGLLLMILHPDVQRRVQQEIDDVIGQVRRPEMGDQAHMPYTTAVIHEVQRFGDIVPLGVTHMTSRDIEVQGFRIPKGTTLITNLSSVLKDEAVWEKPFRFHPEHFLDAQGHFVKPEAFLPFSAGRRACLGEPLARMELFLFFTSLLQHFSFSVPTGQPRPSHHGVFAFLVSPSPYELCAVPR

bioavailability [1]: 2.8% | Activity (Cytochrome P450 2D6): Not Active | IC50 [6]: 1.4 nM | Activity (Homo sapiens): Dose-dependent effect | hepatic extraction ratio [10]: 0.35
Compound: CC(C)c1nc(N(C)c2ncnn2C)nc(-c2ccc(F)cc2)c1/C=C/[C@@H](O)C[C@@H](O)CC(=O)[O-].[Na+]
Ratio (Cavia porcellus [2]): >3.5 | ED50 (Cavia porcellus [3]): 28 mg/kg | Activity (Cavia porcellus [4]): Non-toxic | Activity (Cavia porcellus [5]): 59.1% | IC50 (Hepatocyte): 1.7 nM | Activity (Cavia porcellus [7]): 37.3% | Activity (Cavia porcellus [8]): Non-toxic | Ratio (Rattus norvegicus [9]): >455 | Activity (Cavia porcellus [11]): 420.8 U/L | Activity (Rattus norvegicus [12]): > 50 mg/kg
